Reference: ChEMBL document CHEMBL1240380, “Acinetobacter baumannii increases tolerance to antibiotics in response to monovalent cations” (Antimicrob Agents Chemother, 2010)
Active and inactive are the calls of the source. No cut-off for these calls is given here.

What was measured:
[1] = tested on: Acinetobacter baumannii; assay: Antibacterial activity against Acinetobacter baumannii isolate 510 using MHB medium after 24 hrs; format: functional, organism-based
How it was run: (§1)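 MIC by CLSI broth microdilution in MHB, with the medium supplemented with 150 mM NaCl where indicated. The read-out was taken after 24 h of drug exposure.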

[2] = tested on: Acinetobacter baumannii; assay: Antibacterial activity against Acinetobacter baumannii ATCC 17978 using MHB medium with 150 mM NaCl after 24 hrs; format: functional; how it was run: as §1
[3] = tested on: Acinetobacter baumannii; assay: Antibacterial activity against Acinetobacter baumannii isolate 510 using MHB medium with 150 mM NaCl after 24 hrs; format: functional, organism-based; how it was run: as §1
[4] = tested on: Acinetobacter baumannii; assay: Antibacterial activity against Acinetobacter baumannii isolate 2824 using MHB medium after 24 hrs; format: functional, organism-based; how it was run: as §1
[5] = tested on: Acinetobacter baumannii; assay: Antibacterial activity against Acinetobacter baumannii ATCC 17978 assessed as bacterial growth at 0.75 mg/L in presence of 150 mM NaCl; format: functional
How it was run: (§2)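 Overnight cultures were diluted 1:100 in NaCl-free MHB and grown to OD600 0.4. They were then diluted to 10^5 CFU/ml in MHB with or without 150 mM NaCl, plus or minus antibiotic. Growth was run in triplicate for 12 h at 37°C with shaking at 180 rpm, and OD600 was read every 2 h.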

[6] = tested on: Acinetobacter baumannii; assay: Antibacterial activity against Acinetobacter baumannii using MHB medium assessed as bacterial growth at 0.75 mg/L in presence of 150 mM of KCl; format: functional, organism-based
How it was run: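 Growth-curve challenge with 150 mM KCl in place of NaCl. Overnight cultures were diluted 1:100 in NaCl-free MHB and grown to OD600 0.4. They were then diluted to 10^5 CFU/ml in MHB with or without 150 mM KCl, plus antibiotic. Cultures ran in triplicate for 12 h at 37°C with shaking at 180 rpm, and OD600 was read every 2 h.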

[7] = tested on: Acinetobacter baumannii; assay: Antibacterial activity against Acinetobacter baumannii isolate 2898 using MHB medium with 150 mM NaCl assessed as bacterial growth at 0.75 mg/L after 12 hrs; format: functional, organism-based; how it was run: as §2
[8] = tested on: Acinetobacter baumannii; assay: Antibacterial activity against Acinetobacter baumannii isolate 2898 using MHB medium with 150 mM NaCl after 24 hrs; format: functional, organism-based; how it was run: as §1
[9] = tested on: Acinetobacter baumannii; assay: Antibacterial activity against Acinetobacter baumannii isolate 2898 using MHB medium assessed as bacterial growth at 0.75 mg/L after 12 hrs; format: functional, organism-based; how it was run: as §2
[10] = tested on: Acinetobacter baumannii; assay: Antibacterial activity against Acinetobacter baumannii ATCC 17978 using MHB medium assessed as bacterial growth at 0.75 mg/L after 12 hrs; format: functional, organism-based; how it was run: as §2
[11] = tested on: Acinetobacter baumannii; assay: Antibacterial activity against Acinetobacter baumannii isolate 5191 using MHB medium with 150 mM NaCl after 24 hrs; format: functional, organism-based; how it was run: as §1
[12] = tested on: Acinetobacter baumannii; assay: Antibacterial activity against Acinetobacter baumannii isolate 2824 using MHB medium assessed as bacterial growth at 0.75 mg/L after 12 hrs; format: functional, organism-based; how it was run: as §2
[13] = tested on: Acinetobacter baumannii; assay: Antibacterial activity against Acinetobacter baumannii isolate 4860 using MHB medium assessed as bacterial growth at 0.75 mg/L after 12 hrs; format: functional, organism-based; how it was run: as §2
[14] = tested on: Acinetobacter baumannii; assay: Antibacterial activity against Acinetobacter baumannii isolate 4860 using MHB medium with 150 mM NaCl after 24 hrs; format: functional, organism-based; how it was run: as §1
[15] = tested on: Acinetobacter baumannii; assay: Antibacterial activity against Acinetobacter baumannii isolate 5191 using MHB medium with 150 mM NaCl assessed as bacterial growth at 0.75 mg/L after 12 hrs; format: functional, organism-based; how it was run: as §2
[16] = tested on: Acinetobacter baumannii; assay: Antibacterial activity against Acinetobacter baumannii isolate 5191 using MHB medium after 24 hrs; format: functional, organism-based; how it was run: as §1
[17] = tested on: Acinetobacter baumannii; assay: Antibacterial activity against Acinetobacter baumannii isolate 4860 using MHB medium with 150 mM NaCl assessed as bacterial growth at 0.75 mg/L after 12 hrs; format: functional, organism-based; how it was run: as §2
[18] = tested on: Acinetobacter baumannii; assay: Antibacterial activity against Acinetobacter baumannii ATCC 17978 using MHB medium with 150 mM NaCl assessed as bacterial growth at 0.75 mg/L after 12 hrs; format: functional, organism-based; how it was run: as §2
[19] = tested on: Acinetobacter baumannii; assay: Antibacterial activity against Acinetobacter baumannii using MHB medium assessed as bacterial growth at 1.5 mg/L after 12 hrs in presence of 30 mg/L efflux pump inhibitor PAbetaN; format: functional, organism-based
[20] = tested on: Acinetobacter baumannii; assay: Antibacterial activity against Acinetobacter baumannii isolate 2824 using MHB medium with 150 mM NaCl assessed as bacterial growth at 0.75 mg/L after 12 hrs; format: functional, organism-based; how it was run: as §2
[21] = tested on: Acinetobacter baumannii; assay: Antibacterial activity against Acinetobacter baumannii isolate 510 using MHB medium with 150 mM NaCl assessed as bacterial growth at 0.75 mg/L after 12 hrs; format: functional, organism-based; how it was run: as §2
[22] = tested on: Acinetobacter baumannii; assay: Antibacterial activity against Acinetobacter baumannii using MHB medium with 150 mM assessed as bacterial growth at 1.5 mg/L after 12 hrs in presence of 30 mg/L efflux pump inhibitor PAbetaN; format: functional, organism-based
[23] = tested on: Acinetobacter baumannii; assay: Antibacterial activity against Acinetobacter baumannii isolate 5191 using MHB medium assessed as bacterial growth at 0.75 mg/L after 12 hrs; format: functional, organism-based; how it was run: as §2
[24] = tested on: Acinetobacter baumannii; assay: Antibacterial activity against Acinetobacter baumannii isolate 2824 using MHB medium with 150 mM NaCl after 24 hrs; format: functional, organism-based; how it was run: as §1
[25] = tested on: Acinetobacter baumannii; assay: Antibacterial activity against Acinetobacter baumannii isolate 510 using MHB medium assessed as bacterial growth at 0.75 mg/L after 12 hrs; format: functional, organism-based; how it was run: as §2
[26] = tested on: Acinetobacter baumannii; assay: Antibacterial activity against Acinetobacter baumannii isolate 4860 using MHB medium after 24 hrs; format: functional, organism-based; how it was run: as §1
[27] = tested on: Acinetobacter baumannii; assay: Antibacterial activity against Acinetobacter baumannii using MHB medium with NaCl in presence of efflux pump inhibitor PAbetaN; format: functional, organism-based
How it was run: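 Cells in MHB with or without 150 mM NaCl were pretreated with 60 mg/liter PAβN for 30 min at room temperature before antibiotic was added. Cultures at 10^5 CFU/ml were then grown in triplicate for 12 h at 37°C with shaking at 180 rpm, and OD600 was monitored every 2 h.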

[28] = tested on: Acinetobacter baumannii; assay: Antibacterial activity against Acinetobacter baumannii ATCC 17978 using MHB medium after 24 hrs; format: functional; how it was run: as §1
[29] = tested on: Acinetobacter baumannii; assay: Antibacterial activity against Acinetobacter baumannii isolate 2898 using MHB medium after 24 hrs; format: functional, organism-based; how it was run: as §1

With COLISTIN the MIC [1] was 0.75 µg/mL, the MIC [2] was 1.5 µg/mL and the MIC [3] was 1.5 µg/mL. The MIC [4] was 0.75 µg/mL, the Activity [5] was “inactive” and the Activity [6] was “inactive”. For the same sequence, the Activity [7] was “inactive”, the MIC [8] was 1.5 µg/mL and the Activity [9] was “Active”. For the same sequence, the Activity [10] was “Active”, the MIC [11] was 1.5 µg/mL and the Activity [12] was “Active”. For the same sequence, the Activity [13] was “Active”, the MIC [14] was 1.5 µg/mL and the Activity [15] was “inactive”. For the same sequence, the MIC [16] was 0.75 µg/mL, the Activity [17] was “inactive” and the Activity [18] was “inactive”. The Activity [19] was “inactive”, the Activity [20] was “inactive” and the Activity [21] was “inactive”. For the same sequence, the Activity [22] was “inactive”, the Activity [23] was “Active” and the MIC [24] was 1.5 µg/mL. The Activity [25] was “Active”, the MIC [26] was 2 µg/mL and the MIC [27] was greater than 4 µg/mL. The MIC [28] was 0.75 µg/mL and the MIC [29] was 1 µg/mL.
